# How the values were obtained:
# [1] = biological target: NAD(P)H dehydrogenase [quinone] 1 (Homo sapiens) (UniProt P15559); assay: Kinetic analysis using purified human DT-diaphorase.
# Procedure, shortened: (§1)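 Purified human DT-diaphorase (4.8 × 10-4 mg) with 1 mM NADH, 55 µM cytochrome c, 0.01 mM dithiothreitol in 0.05 M Tris pH 7.6; quinone in DMSO starts reaction. Run in triplicate at 25 °C, following cytochrome c reduction at 550 nm, no-enzyme background controls. Initial linear rates; KM and Vmax from Hanes plot.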
# [2] = biological target: NAD(P)H dehydrogenase [quinone] 1 (Homo sapiens) (UniProt P15559); assay: Ratio of Kcat and Km; procedure, shortened: as §1
# [3] = tested on: BE; assay: cytotoxic activity against human colon carcinoma BE cell lines.; type: functional
# Procedure, shortened: (§2)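 Clonogenic survival: exponentially growing cells suspended at 1.7-2 × 10^5 cells/mL in serum-free MEM/HEPES, exposed 2 h at 37 °C, 5% CO2 to five final drug concentrations (solvent ethanol or DMSO, at most 1%), washed, plated at 2-3 densities, grown 10 days. Crystal violet-stained colonies of ≥50 cells counted; LC99 from log surviving fraction vs concentration.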
# [4] = tested on: HT-29; assay: cytotoxic activity against human colon carcinoma HT-29 cell lines.; type: functional; procedure, shortened: as §2
# [5] = biological target: NAD(P)H dehydrogenase [quinone] 1 (Homo sapiens) (UniProt P15559); assay: Ratio of Vmax and Km; set-up: unit not given here; procedure, shortened: as §1
# Chain of NAD(P)H dehydrogenase [quinone] 1 (Homo sapiens) (P15559 whole entry): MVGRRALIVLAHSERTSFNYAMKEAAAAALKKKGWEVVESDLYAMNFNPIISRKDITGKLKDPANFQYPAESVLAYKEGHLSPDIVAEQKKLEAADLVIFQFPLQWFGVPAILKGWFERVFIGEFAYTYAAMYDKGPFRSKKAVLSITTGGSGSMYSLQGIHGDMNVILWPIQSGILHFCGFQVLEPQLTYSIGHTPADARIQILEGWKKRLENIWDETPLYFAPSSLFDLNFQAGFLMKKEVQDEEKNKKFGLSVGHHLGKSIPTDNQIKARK
Structure (SMILES),k cat [1],Ratio [2],LC99 [3],LC99 [4],Ratio [5]
Cn1c(COP(N)(=O)N(CCCl)CCCl)nc2c1C(=O)C=CC2=O (stereo not drawn),41 s⁻¹,4.5,300 µM,220 µM,0.4
NP(=O)(OCC1=CC(=O)c2ccccc2C1=O)N(CCCl)CCCl (stereo not drawn),51 s⁻¹,2,13 µM,11 µM,1.8
NP(=O)(OCC1=C(Br)C(=O)c2ccccc2C1=O)N(CCCl)CCCl (stereo not drawn),97 s⁻¹,3,3.3 µM,4.1 µM,2.7
CC(=O)OCC1=CC(=O)c2ccccc2C1=O,280 s⁻¹,1.6,22 µM,64 µM,1.4
CC1=CC(=O)c2ccccc2C1=O,700 s⁻¹,5.8,–,–,0.5
CC1=C(COP(=O)(N(C)CCBr)N(C)CCBr)C(=O)c2ccccc2C1=O,180 s⁻¹,0.5,0.44 µM,1.5 µM,0.44
NP(=O)(OCC1=CC(=O)c2ccccc2C1=O)N1CCOCC1 (stereo not drawn),15 s⁻¹,0.16,72 µM,89 µM,0.83
Cn1c(COP(N)(=O)N(CCBr)CCBr)nc2c1C(=O)C=CC2=O (stereo not drawn),66 s⁻¹,3.1,120 µM,130 µM,0.28
NP(=O)(OCC1=CC(=O)c2ccccc2C1=O)N(CCBr)CCBr (stereo not drawn),46 s⁻¹,2.2,4.6 µM,7.8 µM,2
CC1=C(COP(N)(=O)N(CCCl)CCCl)C(=O)c2ccccc2C1=O (stereo not drawn),78 s⁻¹,8.6,1 µM,2.1 µM,0.76
CSC1=C(COP(N)(=O)N(CCCl)CCCl)C(=O)c2ccccc2C1=O (stereo not drawn),72 s⁻¹,1.2,5.9 µM,4.2 µM,1.1
CN(CCCl)P(=O)(OCC1=CC(=O)c2ccccc2C1=O)N(C)CCCl,190 s⁻¹,1.4,2.8 µM,4.5 µM,1.2
CN(CCBr)P(=O)(OCC1=CC(=O)c2ccccc2C1=O)N(C)CCBr,115 s⁻¹,1.3,1.2 µM,4.5 µM,1.1
CC1=C(COP(N)(=O)N(CCBr)CCBr)C(=O)c2ccccc2C1=O (stereo not drawn),63 s⁻¹,9.1,1.2 µM,1.7 µM,0.81
O=C1C=C(COP(=O)(NCCCl)NCCCl)C(=O)c2ccccc21,88 s⁻¹,2.3,7.8 µM,14 µM,2.1

# Source: ChEMBL document CHEMBL1133441, “Development of novel quinone phosphorodiamidate prodrugs targeted to DT-diaphorase” (2000)
